# In the library only some 3.5% were active in any assay of this set; here they are far more common.
# MrgX1 agonist: human MrgX1 receptor agonism, primary screen. Q96LB2. MrgX1-HEK293 cells, Fluo-4 calcium fluorescence, agonist mode; hits give high values. B-score at 10 µM. 0.44% of 310,000 active. AID 588627;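 active means calcium response B-score plate-corrected fluorescence ratio at least 3 library SD, with starting fluorescence B-score inside 5 SD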
# Target sequence (Q96LB2 whole entry, looked up): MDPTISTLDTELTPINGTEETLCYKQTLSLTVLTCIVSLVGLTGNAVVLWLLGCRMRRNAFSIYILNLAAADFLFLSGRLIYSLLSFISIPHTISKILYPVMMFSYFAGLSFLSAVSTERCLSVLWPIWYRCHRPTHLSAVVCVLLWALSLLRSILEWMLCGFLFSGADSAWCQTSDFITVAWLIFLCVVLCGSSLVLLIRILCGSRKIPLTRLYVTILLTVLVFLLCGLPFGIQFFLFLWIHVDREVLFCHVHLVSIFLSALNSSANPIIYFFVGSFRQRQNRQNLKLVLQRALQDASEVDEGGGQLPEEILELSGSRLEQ
#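 Material: MrgX1-expressing HEK293 cells / Dosing: compound as first of three additions / Incubation: overnight seeding, then 1 h dark dye loading / Signal: Fluo-4 NW calcium fluorescence / Evaluation: B-scored fluorescence response ratio / Benchmarks: positive and negative control wells on each plate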
# RGS4 inh: human RGS4 inhibition; 0.45% of 310,000 active; AID 463165; HEK293 M3R/RGS4 inducible, Fluo-4 calcium flux; hits give high values; triggered by carbachol at its EC20; B-score at 10 µM; P49798;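 active means B-score, a plate-corrected calcium signal, over three deviations above library mean, with baseline fluorescence within five deviations of library mean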;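 further: RGS4 expression induced by doxycycline in cells with stable M3 receptor; B-score is computed from the integrated fluorescence ratio over baseline after carbachol; higher B-score means a larger calcium signal and so more RGS4 inhibition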
# Target sequence (P49798 whole entry, looked up): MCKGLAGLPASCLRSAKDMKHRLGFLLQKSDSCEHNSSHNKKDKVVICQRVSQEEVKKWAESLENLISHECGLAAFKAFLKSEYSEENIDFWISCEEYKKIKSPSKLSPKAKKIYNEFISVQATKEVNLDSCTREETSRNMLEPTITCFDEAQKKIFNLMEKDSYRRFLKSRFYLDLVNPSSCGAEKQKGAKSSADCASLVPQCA
# RGS4 pot: RGS4 potentiation or activation; HEK293 M3R/inducible RGS4, carbachol calcium flux Fluo4; hits give low values; AID 463111; 0.92% of 310,000 active; B-score at 10 µM;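 active means B-score of the integrated calcium signal more than 4 SD below the library mean, with starting fluorescence not abnormally high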;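 further: negative B-score means reduced calcium response which marks RGS4 activation or potentiation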
#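 Detection: kinetic calcium fluorescence imaging with Fluo4-AM dye, 2 µM / Material: HEK293 cells with stable M3R and inducible RGS4 / Schedule: recording 10 s baseline at 1 Hz, 100 s post-agonist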
# MrgX1 PAM: allosterically activates human MrgX1 receptor signaling; B-score at 10 µM; AID 588675; MrgX1-HEK293, Fluo-4 calcium flux, FDSS; hits give high values; 0.63% of 310,000 active;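 active means plate-corrected calcium response at least 3 library SD above typical, normal starting fluorescence, not activating the receptor alone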;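 further: compound read alongside a low EC10 to EC30 dose of BAM8-22 agonist; peak minus trough fluorescence over baseline measured at the second addition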
# MrgX1 antagonist: blocks BAM8-22 activation of human MrgX1 receptor; MRGX1-HEK293 calcium flux, Fluo-4, BAM8-22 antagonism; hits give low values; B-score at 10 µM; AID 588676; 1.3% of 310,000 active; Q96LB2;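 active means calcium-response B-score plate-corrected more than 3 library SD below zero, starting fluorescence within 5 deviations, no agonist response on first addition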;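 further: peak minus trough fluorescence over baseline after final BAM8-22 challenge near maximal dose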
# RGS4 block valid: validation of RGS4 inhibitors; shares compounds with RGS4 inh; HEK293 M3R/RGS4, carbachol calcium Fluo-4 fluorescence; carbachol added at its EC20; 0 = buffer wells, 100 = carbachol control; calcium response, % at 10 µM; 65% of 1,700 active; AID 492999;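 active means duplicate-averaged calcium response above the buffer-only control mean plus 5 SD of those controls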;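 further: integrated fluorescence ratio F max minus min over baseline F0; higher response in RGS4-induced cells means RGS4 inhibition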
# RGS4 uninduced: counter-screen for RGS4 inhibitors: effect in non-induced cells | activity (percent), % at 10 µM | shares compounds with RGS4 inh | HEK293 M3R non-induced, carbachol calcium Fluo-4; submaximal (EC20) carbachol stimulus; buffer wells 0%, carbachol control wells 100% | 20% of 1,900 active; call rule not given here;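 further: RGS4 induction absent so cells express M3R without RGS4; higher means more calcium signal and flags a non-specific hit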
# M3R basal Ca ctr: signal in non-induced cells without carbachol, RGS4 inhibitor counter-screen; shares compounds with RGS4 inh; HEK293 M3R/RGS4 non-induced, Fluo-4 calcium, no carbachol; normalised: buffer wells 0%, carbachol wells 100%; calcium response (agonist-mode artifact), % at 10 µM; 22% of 1,900 active;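 active means duplicate-averaged calcium rise in uninduced cells above buffer wells' mean plus 5 SD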
# The depositor's hits bear a star; i = inactive; nt = no result given.
SMILES,MrgX1 agonist,RGS4 inh,RGS4 pot,MrgX1 PAM,MrgX1 antagonist,RGS4 block valid,RGS4 uninduced,M3R basal Ca ctr
Cn1ncc(S(=O)(=O)Cc2ccccc2)c(Cl)c1=O,i,26*,i,i,i,42%*,i,i
CC(=O)N1CCC(=NNc2ccnc3cc(Cl)ccc23)CC1,i,6.9*,i,i,i,28%*,i,i
COC(=O)c1sc(S(=O)(=O)N2CCC(C(N)=O)CC2)c(C(=O)OC)c1C,i,i,i,i,i,nt,nt,nt
CCOC(=O)[C@@H]1[C@H]2COc3ccccc3[C@@H]2N2C(=O)N(c3cccc(Cl)c3)C(=O)[C@]12C,i,i,i,i,i,i,i,i
O=C(CCl)N(c1ccccc1)c1ccccc1,nt,i,i,nt,nt,nt,nt,nt
Cc1ccc(S(=O)(=O)NC(=O)NC(C)Cc2ccccc2)cc1 (stereo not drawn),i,i,i,i,i,nt,nt,nt
CCOCCCNC(=O)/C(C#N)=C/c1ccc(Cl)c([N+](=O)[O-])c1,i,11*,i,i,i,34%*,i,i
Clc1ccc(SCCCCN2CCNCC2)cc1,i,i,i,i,i,nt,nt,nt
CCn1nc(NS(=O)(=O)c2ccc([N+](=O)[O-])cc2)c2cc3cccc(C)c3nc21,i,17*,i,i,i,22%*,37%*,i
COc1cc(/C=C2\C(=O)N(c3ccc(NC(C)=O)cc3)N=C2c2ccccc2)ccc1O,i,6.2*,i,i,i,i,i,16%*
Cn1c(-c2ccccc2F)cc2onc(-c3ccccc3)c2c1=O,i,nt,nt,i,i,nt,nt,nt
COc1cc(C(C[N+](=O)[O-])c2c(-c3ccccc3)cc3ccccn23)cc(OC)c1OC (stereo not drawn),i,i,i,i,i,nt,i,i
O=C(N/N=C/c1c[nH]c2ccccc12)C1CC1c1ccccc1 (stereo not drawn),i,5.6*,i,i,i,9.5%*,36%*,11%*
CCOc1ccc(NC(C(=O)Nc2cccc(C(C)=O)c2)c2ccccc2)cc1 (stereo not drawn),i,i,i,i,i,nt,nt,nt
COc1nc(N)nc(N)c1NS(=O)(=O)c1ccc(C)cc1,i,i,i,i,i,nt,nt,nt
Cc1csc(NC(=O)COCC(=O)O)c1-c1nc2ccccc2s1,i,6.8*,i,i,i,22%*,i,i
O=C(CSc1nnc(SCc2ccc(Cl)cc2)s1)N/N=C/c1c[nH]c2ccccc12,i,i,i,i,i,nt,i,i
OCCOCCn1c(C(CO)Nc2nc(-c3ccc(F)cc3)cs2)nc2ccccc21 (stereo not drawn),i,i,i,i,i,nt,nt,nt
CCc1cccc(C)c1NC(=O)C1CCN(C(=O)c2ccc([N+](=O)[O-])cc2)CC1,i,i,i,i,i,nt,nt,nt
COc1ccc(OC)c(CN2CCN(Cc3cc(=O)oc4cc(O)ccc34)CC2)c1,i,i,i,i,i,nt,nt,nt
Cc1cccnc1CNC(=O)C1CCC(=O)N(CCc2cccc(F)c2)C1 (stereo not drawn),i,i,i,i,i,nt,nt,nt
O=C1c2[nH]nc(-c3ccccc3O)c2C(c2ccccc2)N1Cc1ccco1 (stereo not drawn),i,12*,i,i,i,6.0%*,i,i
O=C(CCN1CCCCC1)c1ccc2c(c1)OCCO2,i,i,i,i,i,i,i,i
Cc1cccc(N2CCN(C(=O)c3ccc(CS(=O)Cc4ccc(Cl)cc4)o3)CC2)c1C (stereo not drawn),i,i,i,i,i,nt,nt,nt
CCOc1cccc(-c2c(C(=O)N/N=C/c3ccc(C)s3)nnn2-c2nonc2N)c1,i,i,i,i,i,nt,i,i
SMILES,MrgX1 agonist,RGS4 inh,RGS4 pot,MrgX1 PAM,MrgX1 antagonist,RGS4 block valid,RGS4 uninduced,M3R basal Ca ctr
CC(=O)N1CCc2cc(S(=O)(=O)NC(C(=O)NC(C)c3ccccc3)C(C)C)ccc21 (stereo not drawn),i,i,i,i,i,i,i,i
COc1ccccc1NC(=O)c1cc(C(=O)Nc2ccccc2OC)n(C)n1,i,i,i,i,i,nt,nt,nt
CCOC(=O)c1c(C)[nH]c(C(=O)OCC(=O)c2c(N)n(C)c(=O)n(C)c2=O)c1C,i,i,i,i,i,nt,nt,nt
COc1ccc(/C=C2/SC(=S)N(Cc3ccccc3)C2=O)cc1O,i,5*,i,i,i,24%*,i,20%*
N#Cc1ccc(/C=C/C(=O)c2cccnc2)cc1,i,19*,i,i,i,46%*,i,i
CCn1c(/N=C/c2c[nH]c3ccccc23)nc2ccccc21,i,i,i,i,i,nt,i,i
O=C(Nc1ccccc1)C(Cl)C(=O)c1ccccc1 (stereo not drawn),i,9.1*,i,i,i,30%*,38%*,i
CCC(=O)c1cn(CC(=O)Nc2ccc(OC)cc2)c2ccccc12,i,i,i,i,i,nt,nt,nt
CSc1nc(N(C)CCO)c2sc3nc(-c4ccco4)c4c(c3c2n1)CCC4,i,4.9*,i,i,i,i,i,10%*
COc1ccc(CC(=O)NC2CCCCCC2)c(OC)c1,i,i,i,i,i,nt,nt,nt
CC1CC1C(=O)Nc1nc2ccc(S(C)(=O)=O)cc2s1 (stereo not drawn),i,6.1*,i,i,i,i,i,i
CC(C)(C)c1ccc(/C=C(\c2nc3ccccc3[nH]2)S(=O)(=O)c2ccccc2)cc1,i,i,i,i,i,i,i,i
O=c1[nH][nH]c(-c2ccccc2O)c1C(C[N+](=O)[O-])c1ccc(Br)cc1 (stereo not drawn),i,15*,i,i,i,32%*,36%*,20%*
O=C(COc1ccccc1F)Nc1nnc(C2CCCC2)s1,i,i,i,i,i,nt,nt,nt
COc1cc(/C=C2\SC(=Nc3ccc(N4CCOCC4)cc3)N(C)C2=O)ccc1OC(C)C(=O)O (stereo not drawn),i,6.1*,i,i,i,7.5%*,i,i

# Source: PubChem BioAssay
